From ChEMBL document CHEMBL4665897, “α-Linolenic Acid-Valproic Acid Conjugates: Toward Single-Molecule Polypharmacology for Multiple Sclerosis” (ACS Med Chem Lett, 2020)
Calls of active or inactive are those of the source.

Columns and labels:
Olineu [1] = assay: Induction in mouse Oli-neu cell differentiation to oligodendrocytes assessed as increase in CNPase expression at 5 uM after 72 hrs by Western blot analysis; type: functional
How it was run: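 Oli-Neu cells exposed to 5 μM compound; Olig2 was assessed at 48 h and CNPase at 72 h. Values are % of control, mean SE of at least three experiments, one-way ANOVA with Bonferroni.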

Olineu [2] = assay: Induction in mouse Oli-neu cell differentiation to oligodendrocytes assessed as increase in filament length at 5 uM after 48 hrs; type: functional
How it was run: (§1)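 Oli-Neu cells (immortalized mouse oligodendrocyte precursors) exposed to 5 μM compound for 48 h. Proliferation was scored by cell counting and differentiation by filament length. Values are % of control, mean SE of at least three experiments, one-way ANOVA with Bonferroni.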

[3] = test system: Cerebellar granule neurone; assay: Neuroprotective activity against glutamate/glycine-induced excitotoxicity in rat primary Cerebellar granule neurone at 25 uM preincubated for 6 hrs measured after 24 hrs by MTT assay; type: functional, tissue-based
How it was run: (§2)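 Primary rat cerebellar granule neurons at 8 DIV pretreated 6 h with compound (5, 10, 25 μM), then 100 μM glutamate/10 μM glycine added for a further 24 h with compound present. Viability was read by MTT, expressed as % of control. Values are mean SE of at least four experiments, each in triplicate.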

[4] = test system: Cerebellar granule neurone; assay: Neuroprotective activity against glutamate/glycine-induced excitotoxicity in rat primary Cerebellar granule neurone at 10 uM preincubated for 6 hrs measured after 24 hrs by MTT assay; type: functional, tissue-based; how it was run: as §2
[5] = test system: Cerebellar granule neurone; assay: Neuroprotective activity against glutamate/glycine-induced excitotoxicity in rat primary Cerebellar granule neurone at 5 uM preincubated for 6 hrs measured after 24 hrs by MTT assay; type: functional, tissue-based; how it was run: as §2
Olineu [6] = assay: Induction in mouse Oli-neu cell differentiation to oligodendrocytes assessed as decrease in cell number at 5 uM after 48 hrs; type: functional; how it was run: as §1
[7] = target: T1, Histone deacetylase (Homo sapiens) (UniProt Q13547+O15379+Q9UBN7+Q92769+Q9UQL6+Q8WUI4+Q9BY41+Q96DB2+P56524+Q9UKV0+Q969S8); assay: Inhibition of HDAC in human medulloblastoma (DAOY) cells assessed as increase in acetylated histone levels at […] after 48 hrs by densitometric analysis
[8] = target: T1, Histone deacetylase (Homo sapiens); assay: Inhibition of HDAC in human medulloblastoma (DAOY) cells assessed as increase in acetylated histone levels at 0.5 mM after 48 hrs by densitometric analysis
How it was run: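 HDAC inhibition in human DAOY medulloblastoma cells was read as acetylated histone H3 by immunoblot densitometry. […] Values are mean SD of three independent experiments, Newman–Keuls after ANOVA versus vehicle.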

Olineu [9] = assay: Induction in mouse Oli-neu cell differentiation to oligodendrocytes assessed as decrease in Olig2 expression at 5 uM after 48 hrs by Western blot analysis
N9 (Mus musculus) [10] = assay: Immunomodulatory activity in LPS treated mouse N9 microglial cells assessed as reduction in nitrite level at 0.5 uM preincubated for 6 hrs by Griess reagent assay; conditions: time 24.0 hrs
N9 (Mus musculus) [11] = assay: Immunomodulatory activity in LPS treated mouse N9 microglial cells assessed as shift in M1 neurotoxic phenotype to M2 neuroprotective by measuring TREM2 expression level at 0.5 uM preincubated for 6 hrs by western blot analysis
N9 (Mus musculus) [12] = assay: Immunomodulatory activity in LPS treated mouse N9 microglial cells assessed as shift in M1 neurotoxic phenotype to M2 neuroprotective by measuring decrease in iNOS expression level at 0.5 uM preincubated for 6 hrs by western blot analysis

CC/C=C\C/C=C\C/C=C\CCCCCCCC(=O)NCCNC(=O)C(CCC)CCC
inactive: Activity [3] | inhibition (N9 (Mus musculus) [11])
active: Activity (Olineu [1]) | Activity (Olineu [2]) | Activity [4] | Activity [5] | Activity (Olineu [6]) | inhibition [7] | inhibition [8] | Activity (Olineu [9]) | inhibition (N9 (Mus musculus) [10]) | inhibition (N9 (Mus musculus) [12])

CC/C=C\C/C=C\C/C=C\CCCCCCCC(=O)NCCOC(=O)C(CCC)CCC
inactive: Activity [3] | inhibition (N9 (Mus musculus) [11])
active: Activity (Olineu [2]) | Activity [4] | Activity [5] | Activity (Olineu [6]) | inhibition [7] | inhibition [8] | Activity (Olineu [9]) | inhibition (N9 (Mus musculus) [10]) | inhibition (N9 (Mus musculus) [12])

CCCC(CCC)C(=O)O
active: Activity (Olineu [1]) | Activity (Olineu [6]) | inhibition [7]
inactive: Activity [3] | Activity [4] | Activity [5]

CC/C=C\C/C=C\C/C=C\CCCCCCCC(=O)O
inactive: Activity [3]
